Reference: ChEMBL document CHEMBL1137014, “Structure-activity study of new inhibitors of human betaine-homocysteine S-methyltransferase” (J Med Chem, 2009)

Assays:
[1] = target: T1, Betaine--homocysteine S-methyltransferase 1 (Homo sapiens, UniProt Q93088); assay: Inhibition of human recombinant BHMT expressed in Escherichia coli using 2 mM betaine and 1 mM DL-homocysteine as substrate
T1 sequence (Q93088 whole entry): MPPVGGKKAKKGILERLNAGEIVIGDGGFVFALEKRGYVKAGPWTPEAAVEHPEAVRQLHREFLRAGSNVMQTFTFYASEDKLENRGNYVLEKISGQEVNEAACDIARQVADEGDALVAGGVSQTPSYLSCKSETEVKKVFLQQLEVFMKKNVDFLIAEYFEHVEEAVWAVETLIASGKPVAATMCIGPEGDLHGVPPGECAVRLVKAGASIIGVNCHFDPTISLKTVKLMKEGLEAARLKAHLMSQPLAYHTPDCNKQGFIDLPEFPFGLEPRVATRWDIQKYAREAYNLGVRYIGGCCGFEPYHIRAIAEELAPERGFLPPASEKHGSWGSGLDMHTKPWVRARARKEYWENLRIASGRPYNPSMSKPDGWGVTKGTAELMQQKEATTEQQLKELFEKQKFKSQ
Procedure, shortened: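 Same radiometric Dowex assay as for percent inhibition (0.2 μM enzyme, pH 7.5 K-phosphate, 37 °C, 30 min), but with 1 mM DL-homocysteine and 2 mM 14C-betaine. Ten inhibitor concentrations in duplicate per curve, IC50 by nonlinear regression. Three independent experiments, mean ± SEM.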

[2] = target: T1, Betaine--homocysteine S-methyltransferase 1; assay: Binding affinity to human recombinant BHMT expressed in Escherichia coli by isothermal titration calorimetry
Procedure, shortened: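 ITC at 25 °C in 50 mM HEPES/NaOH, ACES/NaOH or Tris/HCl, pH 7.5, with 5 mM β-mercaptoethanol, no substrates present. 9 μL aliquots of 50 μM ligand injected into 5.1 μM protein (monomer, quantified by amino acid analysis after dialysis) until saturation. Heats corrected for dilution using buffer-only injections and fitted to the integrated heats.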

[3] = target: T2, Betaine--homocysteine S-methyltransferase 1 (Homo sapiens) (UniProt Q93088); assay: Inhibition of human recombinant BHMT expressed in Escherichia coli at 20 uM using 0.25 mM betaine and 0.1 mM DL-homocysteine as substrate
T2 sequence (whole entry): T1 sequence (Q93088 whole entry)
Procedure, shortened: (§1)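 Radiometric assay with 0.2 μM enzyme, preincubated with inhibitor, then 100 μM DL-homocysteine (fresh from thiolactone) and 250 μM [methyl-14C]betaine. Run in 50 mM K-phosphate pH 7.5 with 10 mM β-mercaptoethanol, 37 °C, 30 min; stopped on ice. […] Enzyme-free blanks subtracted; triplicates; activity expressed relative to no-inhibitor control.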

[4] = target: T2, Betaine--homocysteine S-methyltransferase 1 (Homo sapiens); assay: Inhibition of human recombinant BHMT expressed in Escherichia coli at 1 uM using 0.25 mM betaine and 0.1 mM DL-homocysteine as substrate; procedure, shortened: as §1

Q: How did the IC50 [1] turn out when `CC(C)(CCSCC[C@@H](N)C(=O)O)CC(=O)O` was run?
A: 701 nM

Q: With `CC(C)(CCSCC[C@H](N)C(=O)O)CC(=O)O` as the compound, how does the Kd [2] read?
A: 51 nM

Q: What about the IC50 [1] of the same compound?
A: 64 nM

Q: Which inhibition [3] does the source give for `C[C@@H](NCCSCCC(N)C(=O)O)C(=O)O` (mixture of isomers) here?
A: 15.5%

Q: With `C[C@H](NCCSCCC(N)C(=O)O)C(=O)O` (mixture of isomers) as the compound, how does the inhibition [3] read?
A: 19.8%

Q: For `CC(C)(CCSCCC(N)C(=O)O)CC(=O)O` (racemic), which inhibition [4] is on record?
A: 98.1%

Q: And the IC50 [1]?
A: 84 nM

Q: What about the inhibition [3] of the same compound?
A: 100%

Q: How did the inhibition [4] turn out when `NC(CC[Se]CCCCC(=O)O)C(=O)O` (racemic) was run?
A: 94.3%

Q: What about the IC50 [1] of the same compound?
A: 649 nM

Q: And the inhibition [3]?
A: 100%

Q: Which inhibition [4] does the source give for `NC(CCSCSCCC(=O)O)C(=O)O` (racemic) here?
A: 26.3%

Q: And the IC50 [1]?
A: 3260 nM

Q: What about the inhibition [3] of the same compound?
A: 97.6%

Q: What does the source list for `C[C@@H](CCSCC[C@@H](N)C(=O)O)CC(=O)O` (racemic)?
A: inhibition [4]: 97.8%; IC50 [1]: 139 nM; inhibition [3]: 100%

Q: What does the source list for `CN(CCSCCC(N)C(=O)O)CC(=O)O` (racemic)?
A: inhibition [4]: 58.9%; IC50 [1]: 2500 nM; inhibition [3]: 98.5%

Q: Which results are given for `CN(CCCSCCC(N)C(=O)O)CC(=O)O` (racemic)?
A: inhibition [4]: 22.4%; inhibition [3]: 79%

Q: How did the inhibition [4] turn out when `C[N+](C)(CCCSCCC(N)C(=O)O)CC(=O)[O-]` (racemic) was run?
A: 0%

Q: What about the inhibition [3] of the same compound?
A: 3.3%

Q: How did the inhibition [4] turn out when `C[N+](C)(CCSCCC(N)C(=O)O)CC(=O)[O-]` (racemic) was run?
A: 5.1%

Q: What about the inhibition [3] of the same compound?
A: 23.8%

Q: With `C[N+](C)(CSCCC(N)C(=O)O)CC(=O)[O-]` (racemic) as the compound, how does the inhibition [4] read?
A: 0%

Q: What about the inhibition [3] of the same compound?
A: 0%

Q: With `NC(CCCCCCCC(=O)O)C(=O)O` (racemic) as the compound, how does the inhibition [3] read?
A: 2.11%

Q: How did the inhibition [3] turn out when `NC(CCCSCCCC(=O)O)C(=O)O` (racemic) was run?
A: 5.4%

Q: Which inhibition [3] does the source give for `NC(CCOCCCCC(=O)O)C(=O)O` (racemic) here?
A: 9.8%

Q: For `NC(CCSCCNCC(=O)O)C(=O)O` (racemic), which inhibition [3] is on record?
A: 37.1%

Q: For `NC(CCSCCNCCC(=O)O)C(=O)O` (racemic), which inhibition [3] is on record?
A: 0%

Q: For `NC(CCSSCCCC(=O)O)C(=O)O` (racemic), which inhibition [3] is on record?
A: 19.1%
